The text below walks through data of the array DNA melting data of Ke et al. (doi:10.1101/2024.01.08.574731).

The nature of data set [1]: melting temperature; fluorescence melt of hairpins on a sequencing array, two-state fit, raised by 9.35 °C to match UV melts. Particulars: sodium 0.088 M. The method in brief: (§1)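 Library hairpins on a sequenced MiSeq flow cell carried annealed Cy3 and quencher oligos, and their Cy3 fluorescence was imaged in 50 mM Na-HEPES pH 8.0 with 25 mM NaCl, in 2.5 °C steps up to 60 °C. Signals were normalised to Cy3 before quenching and to control constructs. Melting temperature and folding enthalpy were obtained from bootstrapped two-state fits, combined by inverse-variance weighting across four replicates, and the fitted temperatures were then raised by 9.35 °C to match UV melts.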

Data set [2] can be described thus: folding enthalpy; higher = less favourable; fluorescence melt of hairpins on a sequencing array, two-state fit. The settings on record: sodium 0.088 M. In a few lines:
as §1

Consider GACAACCGAAAGGTCGTC (((.(((....))).))), for which the Tm in data set [1] turned out to be 49.5 °C. Moreover, the folding enthalpy in data set [2] was -38.6 kcal/mol.

With GACAACCGAAAGGTGTC (((.(((....)))))), the Tm in data set [1] was determined as 53.9 °C. Further, the folding enthalpy in data set [2] is -24.8 kcal/mol.

Take GACAACGAAAGTTACGTC ((((((....)))..))): the Tm in data set [1] amounted to 30.6 °C. In addition, the folding enthalpy in data set [2] is -12.5 kcal/mol.

Consider GACAACGAAAGTTAGGTC ((((((....)))..))), for which the Tm in data set [1] is 33.7 °C. Besides, the folding enthalpy in data set [2] is -14.6 kcal/mol.

GACAACGAAAGTTATGTC ((((((....)))..))): the Tm in data set [1] worked out at 32.3 °C. Further, in data set [2], the folding enthalpy was -17.8 kcal/mol.

With GACAACGAAAGTTTGTC ((((((....))).))), the Tm in data set [1] turned out to be 47.3 °C. The folding enthalpy in data set [2] is -27.6 kcal/mol.

With GACAAGGAAACTTGTC ((((((....)))))), in data set [1], the Tm was 51.8 °C. Moreover, in data set [2], the folding enthalpy was -43.8 kcal/mol.

Take GACAATACGAAAGTAGTC (((..(((....)))))): the Tm in data set [1] came to 30.3 °C. The folding enthalpy in data set [2] is -16.4 kcal/mol.

Take GACACACGAAAGTGAGTC (((.(((....))).))): the Tm in data set [1] stood at 56.1 °C. The folding enthalpy in data set [2] was -31 kcal/mol.

Turning to GACACAGGAAACTGTATC ((.((((....)))).)), in data set [1], the Tm is 28.3 °C. Further, the folding enthalpy in data set [2] was -14.1 kcal/mol.

For the sequence GACACCCCGAAAGGGGTC (((..(((....)))))), the Tm in data set [1] came to 37.7 °C. Besides, in data set [2], the folding enthalpy is -6.64 kcal/mol.

For GACACCCGAAAGGGGTC (((.(((....)))))), the Tm in data set [1] is 54.8 °C. The folding enthalpy in data set [2] is -18.5 kcal/mol.

GACACCGAAAGGTATGTC ((((((....)))..))): in data set [1], the Tm came out at 39.2 °C. Further, in data set [2], the folding enthalpy is -19.6 kcal/mol.

In the case of GACACCGAAAGGTTCGTC ((((((....)))..))), in data set [1], the Tm came out at 41.2 °C. The folding enthalpy in data set [2] was -20.4 kcal/mol.

GACACCGGAAACGGCATC ((..(((....)))..)): in data set [1], the Tm was determined as 25.4 °C. For the same sequence, in data set [2], the folding enthalpy was -9.17 kcal/mol.

As to GACACCGGAAACGGTACC (..((((....))))..), the Tm in data set [1] came to 24.2 °C. The folding enthalpy in data set [2] was -10.5 kcal/mol.

With GACACCGGAAACGGTATC ((.((((....)))).)), the Tm in data set [1] is 36.1 °C. For the same sequence, the folding enthalpy in data set [2] is -15.9 kcal/mol.

Take GACACCGGAAACGGTGCC (.(((((....))))).): the Tm in data set [1] was 48.8 °C. The folding enthalpy in data set [2] is -13.4 kcal/mol.

Take GACACGCGAAAGCGAGTC (((.(((....))).))): the Tm in data set [1] stood at 60.5 °C. The folding enthalpy in data set [2] is -24.3 kcal/mol.

For the sequence GACACGCGAAAGCGCGTC (((.(((....))).))), the Tm in data set [1] came to 63.9 °C. Moreover, the folding enthalpy in data set [2] is -25.2 kcal/mol.

With GACACGGGAAACTGTGTC (((((.(....).))))), the Tm in data set [1] was 53.5 °C. The folding enthalpy in data set [2] was -42.2 kcal/mol.

As to GACACTCCGAAAGGAGTC (((..(((....)))))), the Tm in data set [1] was found to be 32 °C. Besides, the folding enthalpy in data set [2] was -7.77 kcal/mol.

On to GACACTGGAAACAGCGTC (((.(((....))).))), for which the Tm in data set [1] turned out to be 46.4 °C. Also, in data set [2], the folding enthalpy was -35.2 kcal/mol.

GACACTGGAAACAGTGCC (.(((((....))))).): the Tm in data set [1] came out at 43.2 °C. The folding enthalpy in data set [2] is -14.8 kcal/mol.

As to GACAGCCCGAAAGGGGTC (((..(((....)))))), the Tm in data set [1] came out at 34.6 °C. In addition, the folding enthalpy in data set [2] was -11.4 kcal/mol.

As for GACAGCGAAAGCTAGTC ((((((....))).))), the Tm in data set [1] worked out at 51.2 °C. In data set [2], the folding enthalpy is -22.6 kcal/mol.

As to GACAGCGAAAGCTCAGTC ((((((....)))..))), in data set [1], the Tm stood at 38.7 °C. For the same sequence, in data set [2], the folding enthalpy is -11.5 kcal/mol.

In the case of GACAGCGAAAGCTTAGTC ((((((....)))..))), in data set [1], the Tm was 38.1 °C. Besides, the folding enthalpy in data set [2] was -19 kcal/mol.

As for GACAGCGAAAGCTTTGTC ((((((....)))..))), the Tm in data set [1] came to 37.5 °C. For the same sequence, in data set [2], the folding enthalpy was -16 kcal/mol.

As to GACAGCGCGAAAGCGGTC (((..(((....)))))), in data set [1], the Tm is 41.8 °C. In addition, the folding enthalpy in data set [2] is -11.4 kcal/mol.

Take GACAGGCGAAAGCCAGTC (((.(((....))).))): the Tm in data set [1] was determined as 58.1 °C. In addition, the folding enthalpy in data set [2] was -25.8 kcal/mol.

As to GACAGGCGAAAGCCCGTC (((.(((....))).))), the Tm in data set [1] was found to be 52.9 °C. The folding enthalpy in data set [2] was -22.3 kcal/mol.

For GACAGGGGAAACCCTATC ((.((((....)))).)), the Tm in data set [1] is 28 °C. For the same sequence, the folding enthalpy in data set [2] was -12.8 kcal/mol.

On to GACAGGGGAAACCCTGTC (((((((....))))))), for which the Tm in data set [1] worked out at 66.4 °C. In addition, the folding enthalpy in data set [2] is -42.6 kcal/mol.

For the sequence GACAGTGGAAACACTGCC (.(((((....))))).), the Tm in data set [1] amounted to 46 °C. Besides, the folding enthalpy in data set [2] is -14.5 kcal/mol.

Consider GACAGTGGAAACATTGTC ((((.((....)).)))), for which, in data set [1], the Tm amounted to 43 °C. Moreover, the folding enthalpy in data set [2] is -32.4 kcal/mol.
